Reference: ChEMBL document CHEMBL1133996, “The synthesis of pseudomycin C' via a novel acid promoted side-chain deacylation of pseudomycin A” (2001)
In brackets after ≈: the same amount, converted by molar mass.

Experiments:
Type in all cases: functional
Candida parapsilosis = assay: Minimum inhibitory concentration tested in vitro against Candida parapsilosis
How it was run: (§1)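 Robotic broth microdilution: DMSO stocks diluted in broth to a starting 20 µg/mL, serial 2-fold dilutions. Yeasts grown on Sabouraud dextrose agar, 35°C, 24 h, suspended in saline and adjusted to 1 × 10^5 conidia/mL in Sabouraud dextrose broth (hemacytometer count).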

Aspergillus fumigatus = assay: Minimum inhibitory concentration tested in vitro against Aspergillus fumigatus
How it was run: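 A. fumigatus broth microdilution: spores teased from mycelia grown on potato dextrose agar into 0.1% Tween 80/saline, adjusted to 1 × 10^5 spores/mL in Sabouraud broth. Compounds from DMSO, starting at 20 µg/mL, serial 2-fold dilutions.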

Cryptococcus neoformans = assay: Minimum inhibitory concentration tested in vitro against Cryptococcus neoformans; how it was run: as §1
Histoplasma capsulatum = assay: Minimum inhibitory concentration tested in vitro against Histoplasma capsulatum
How it was run: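 Robotic broth microdilution. Compounds dissolved in 100% DMSO, diluted in broth to start at 20 µg/mL in the first wells after inoculum, then serial 2-fold dilutions. Conidia suspended in saline and adjusted to 1 × 10^5 conidia/mL in Sabouraud dextrose broth. Incubated 48 h at 35 °C in ambient air. MIC = lowest concentration inhibiting 90–100% of visible growth vs untreated controls.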

Candida albicans = assay: Minimum inhibitory concentration tested in vitro against Candida albicans; how it was run: as §1
Mus musculus [1] = assay: Effective dose administered intraperitoneally against Candida albicans infected mice; conditions: ip
How it was run: (§2)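 C. albicans systemic infection in mice: 2 × 10^6 blastoconidia iv (0.1 mL, lateral tail vein). Dosed ip (0.2 mL) at 0, 4, 24 and 48 h post-infection at 20, 10 and 5.0 mg/kg, six mice per level, in 4.0% hydroxypropyl β cyclodextrin/sodium acetate pH 7.0/1.75% dextrose; vehicle-dosed infected controls (10). Morbidity/mortality followed 7 days; ED50 by Reed–Muench.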

Mus musculus [2] = assay: Effective dose against Candida albicans tested in infected mice on intraperitoneal administration; conditions: ip; how it was run: as §2
[3] = Lodderomyces parapsilosis, read-out: MIC
[4] = Aspergillus fumigatus, read-out: MIC
[5] = Cryptococcus neoformans, read-out: MIC
[6] = Histoplasma capsulatum, read-out: MIC
[7] = Candida albicans, read-out: MIC

| SMILES | MIC (Candida parapsilosis; [3]) [µg/mL] | MIC (Aspergillus fumigatus; [4]) [µg/mL] | MIC (Cryptococcus neoformans; [5]) [µg/mL] | MIC (Histoplasma capsulatum; [6]) [µg/mL] | MIC (Candida albicans; [7]) [µg/mL] | also measured |
| --- | --- | --- | --- | --- | --- | --- |
| C/C=C1/NC(=O)[C@H]([C@H](C)O)NC(=O)[C@H](CCN)NC(=O)[C@H](CCCCN)NC(=O)[C@H](CC(=O)O)NC(=O)[C@@H](CCN)NC(=O)[C@@H](NC(=O)CC(O)CCCCCCCCCCCCC)COC(=O)[C@H]([C@H](O)CCl)NC(=O)[C@H]([C@H](O)C(=O)O)NC1=O (stereo in doubt; form 1) | 0.156 (≈ 0.126 µM) | 1.25 (≈ 1.01 µM) | < 0.01 | 0.312 (≈ 0.252 µM) | 0.156 (≈ 0.126 µM) |  |
| C/C=C1/NC(=O)[C@H]([C@H](C)O)NC(=O)[C@H](CCN)NC(=O)[C@H](CCCCN)NC(=O)[C@H](CC(=O)O)NC(=O)[C@@H](CCN)NC(=O)[C@@H](NC(=O)CC(O)C(O)CCCCCCCCCCCC)COC(=O)[C@H]([C@H](O)CCl)NC(=O)[C@H]([C@H](O)C(=O)O)NC1=O (stereo not given in full) |  | 1.25 (≈ 0.999 µM) | 0.02 (≈ 0.016 µM) |  | 0.078 (≈ 0.0623 µM) | ED50 (Mus musculus [1]): > 5 mg/kg |
| C/C=C1/NC(=O)[C@H]([C@H](C)O)NC(=O)[C@H](CCN)NC(=O)[C@H](CCCCN)NC(=O)[C@H](CC(=O)O)NC(=O)[C@@H](CCN)NC(=O)[C@@H](NC(=O)C[C@H](O)CCCCCCCCCCCCC)COC(=O)[C@H]([C@H](O)CCl)NC(=O)[C@H]([C@H](O)C(=O)O)NC1=O (stereo in doubt; form 1) | 0.039 (≈ 0.0316 µM) |  | < 0.01 | 0.156 (≈ 0.126 µM) | 0.039 (≈ 0.0316 µM) | MIC (Aspergillus fumigatus): 0.312 µg/mL (≈ 0.252 µM) |
| C/C=C1/NC(=O)[C@H]([C@H](C)O)NC(=O)[C@H](CCN)NC(=O)[C@H](CCCCN)NC(=O)[C@H](CC(=O)O)NC(=O)[C@@H](CCN)NC(=O)[C@@H](NC(=O)CC(O)CCCCCCCCCCC)COC(=O)[C@H]([C@H](O)CCl)NC(=O)[C@H]([C@H](O)C(=O)O)NC1=O (stereo not given in full) |  | 10 (≈ 8.28 µM) | 0.02 (≈ 0.0166 µM) |  | 0.156 (≈ 0.129 µM) | ED50 (Mus musculus [1]): 3.5 mg/kg |
| C/C=C1/NC(=O)[C@H]([C@H](C)O)NC(=O)[C@H](CCN)NC(=O)[C@H](CCCCN)NC(=O)[C@H](CC(=O)O)NC(=O)[C@@H](CCN)NC(=O)[C@@H](NC(=O)CC(O)CCCCCCCCCCCCC)COC(=O)[C@H]([C@H](O)CCl)NC(=O)[C@H]([C@H](O)C(=O)O)NC1=O (stereo in doubt; form 2) |  |  |  |  |  | MIC (Aspergillus fumigatus): 0.625 µg/mL (≈ 0.506 µM); MIC (Cryptococcus neoformans): 0.005 µg/mL (≈ 0.00405 µM); ED50 (Mus musculus [1]): 2.5 mg/kg; MIC (Candida albicans): 0.156 µg/mL (≈ 0.126 µM) |
| C/C=C1/NC(=O)[C@H]([C@H](C)O)NC(=O)[C@H](CCN)NC(=O)[C@H](CCCCN)NC(=O)[C@H](CC(=O)O)NC(=O)[C@@H](CCN)NC(=O)[C@@H](NC(=O)CC(O)C(O)CCCCCCCCCCC)COC(=O)[C@H]([C@H](O)CCl)NC(=O)[C@H]([C@H](O)C(=O)O)NC1=O (stereo not given in full) |  | > 20 | 1.25 (≈ 1.01 µM) |  | 2.5 (≈ 2.02 µM) |  |
| C/C=C1/NC(=O)[C@H]([C@H](C)O)NC(=O)[C@H](CCN)NC(=O)[C@H](CCCCN)NC(=O)[C@H](CC(=O)O)NC(=O)[C@@H](CCN)NC(=O)[C@@H](NC(=O)CCCCCCCCCCCCCCC)COC(=O)[C@H]([C@H](O)CCl)NC(=O)[C@H]([C@H](O)C(=O)O)NC1=O | 10 (≈ 8.2 µM) |  | 1.25 (≈ 1.02 µM) | 10 (≈ 8.2 µM) | 10 (≈ 8.2 µM) |  |
| C/C=C1/NC(=O)[C@H]([C@H](C)O)NC(=O)[C@H](CCN)NC(=O)[C@H](CCCCN)NC(=O)[C@H](CC(=O)O)NC(=O)[C@@H](CCN)NC(=O)[C@@H](NC(=O)C[C@@H](O)CCCCCCCCCCCCC)COC(=O)[C@H]([C@H](O)CCl)NC(=O)[C@H]([C@H](O)C(=O)O)NC1=O | 5 (≈ 4.05 µM) | 20 (≈ 16.2 µM) | 5 (≈ 4.05 µM) | 5 (≈ 4.05 µM) | 5 (≈ 4.05 µM) |  |
| C/C=C1/NC(=O)[C@H]([C@H](C)O)NC(=O)[C@H](CCN)NC(=O)[C@H](CCCCN)NC(=O)[C@H](CC(=O)O)NC(=O)[C@@H](CCN)NC(=O)[C@@H](NC(=O)C[C@H](O)CCCCCCCCCCCCC)COC(=O)[C@H]([C@H](O)CCl)NC(=O)[C@H]([C@H](O)C(=O)O)NC1=O (stereo in doubt; form 2) |  |  |  |  |  | MIC (Candida parapsilosis): 0.02 µg/mL (≈ 0.0162 µM); MIC (Aspergillus fumigatus): 0.625 µg/mL (≈ 0.506 µM); MIC (Histoplasma capsulatum): 0.156 µg/mL (≈ 0.126 µM); MIC (Candida albicans): 0.039 µg/mL (≈ 0.0316 µM) |
| C/C=C1/NC(=O)[C@H]([C@H](C)O)NC(=O)[C@H](CCN)NC(=O)[C@H](CCCCN)NC(=O)[C@H](CC(=O)O)NC(=O)[C@@H](CCN)NC(=O)[C@@H](NC(=O)CC(O)C(O)CCCCCCCCCC)COC(=O)[C@H]([C@H](O)CCl)NC(=O)[C@H]([C@H](O)C(=O)O)NC1=O (stereo not given in full) |  | 10 (≈ 8.17 µM) | 0.078 (≈ 0.0637 µM) |  | 0.625 (≈ 0.511 µM) | ED50 (Mus musculus [2]): 7.1 mg/kg |
| C/C=C1/NC(=O)[C@H]([C@H](C)O)NC(=O)[C@H](CCN)NC(=O)[C@H](CCCCN)NC(=O)[C@H](CC(=O)O)NC(=O)[C@@H](CCN)NC(=O)[C@@H](NC(=O)CC(O)CCCCCCCCC)COC(=O)[C@H]([C@H](O)CCl)NC(=O)[C@H]([C@H](O)C(=O)O)NC1=O (stereo not given in full) |  | > 20 | 1.25 (≈ 1.06 µM) |  | 10 (≈ 8.48 µM) |  |
